A short description of the series: Toxicity liver stage against HepG2, at 10uM. More on the design: test concentration 10 uM, cell line HepG2-A16-CD81EGFP. Conditions: human, HepG2-A16-CD81EGFP cells; read-out: INHIBITION
It counts as cell-based. Summed up: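 Uninfected HepG2-A16-CD81EGFP cells, 3 × 10^3 per well, 1536-well, plated on prespotted compound at 10 μM final, parasite-free screening media added to match infected plates; puromycin 10 μM positive, DMSO 0.5% negative; run in parallel with 48 h PbLuc assay at 37 °C, 5% CO2; viability by CellTiter-Glo luminescence, normalized to controls.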
With `Oc1ccc(N2CCN(Cc3cc4c(cc3Br)OCCO4)CC2)cc1`, the cytotoxicity at 10 µM stood at 6.87%.

As to `CCS(=O)(=O)N1CCc2nc(N3CCCC3)nc(N(C)C)c2CC1`, the cytotoxicity at 10 µM was 14.3%.

With `O=C(CC1CC1)N1CCCn2c(nnc2Cn2cccc2)C1`, the cytotoxicity at 10 µM is 10.7%.

Take `CC(C)CN1C[C@H]2CCN(C(=O)C3CCCO3)CC[C@H]2S1(=O)=O` (some centres undefined): the cytotoxicity at 10 µM amounted to 19.3%.

For the molecule `CC1CCN(c2ccc3c(-c4ncc(C(=O)O)s4)noc3c2)CC1`, the cytotoxicity at 10 µM was determined as 2.13%.

As to `O=C(O)c1cc(-c2ccn(CC3CC3)n2)n2ccccc12`, the cytotoxicity at 10 µM amounted to 13.2%.

As to `Cc1cc(C(=O)N2CC[C@@H]3CO[C@@H](CN4CCCC4)[C@@H]3C2)no1`, the cytotoxicity at 10 µM amounted to 7.61%.

In the case of `CC(C)NC(=O)C1Cc2nc(-c3ccsc3)sc2N1CC1CC1` (centres undefined), the cytotoxicity at 10 µM was 6.61%.

Regarding `O=C(c1ccc[nH]1)N1CCN(Cc2ccncc2)c2ncccc2C1`, the cytotoxicity at 10 µM came out at 10.1%.

In the case of `O=C(c1cnccn1)N1CCC2(CCN(Cc3ccsc3)C2)CC1`, the cytotoxicity at 10 µM is -3.33%.

With `CN1CCN(C(=O)[C@@H]2C[C@@H]3CCN(c4cccc(F)c4)C[C@H]3O2)CC1`, the cytotoxicity at 10 µM was -6.22%.

As to `O=C(c1ccncc1)N1CCN2C[C@H](Oc3cncnc3)C[C@H]2C1`, the cytotoxicity at 10 µM was 8.7%.

For the molecule `CN(Cc1ccco1)C[C@H]1OC[C@@H]2CCN(Cc3nccs3)C[C@@H]21`, the cytotoxicity at 10 µM was -5.9%.

`Cc1oncc1C(=O)N1CCC2(CC1)CC(c1ccccc1)C(=O)N2C` (centres undefined): the cytotoxicity at 10 µM was -14.5%.

For `CCN1CCN(C(=O)C2CC(=O)N(c3cnn(C(C)C)c3)C2)CC1` (centres undefined), the cytotoxicity at 10 µM was found to be 5.61%.

On to `CC1(c2nccs2)CCN(C(=O)CCN2CCOCC2)CC1`, for which the cytotoxicity at 10 µM was 2.97%.

With `CCCC(=O)N1CCCCC1c1nc(N(C)C)ncc1-c1cc(C)no1` (centres undefined), the cytotoxicity at 10 µM was 4.94%.

On to `CNC(=O)CCc1cc(C)nc(C2CCN(CC(=O)N(C)C)CC2)c1`, for which the cytotoxicity at 10 µM amounted to 2.9%.

Turning to `Cc1ccsc1CN(CCCO)Cc1nc2ccccc2[nH]1`, the cytotoxicity at 10 µM is -21.3%.

Take `CN1CCNC(Cc2ccc(-c3ccccc3)cc2)C1=O` (centres undefined): the cytotoxicity at 10 µM is -41.9%.

Take `Cc1n[nH]c(C)c1-c1cnc(CC2CCN(C(C)C)CC2)cn1`: the cytotoxicity at 10 µM amounted to 22.3%.

Turning to `CCN(Cc1ccncc1)CC1(O)CCN(C(=O)c2ccccc2C)C1` (centres undefined), the cytotoxicity at 10 µM is -22%.

On to `CC1CCN(CCNCc2cc(-c3ccccc3)cn3nnnc23)CC1`, for which the cytotoxicity at 10 µM is -20.4%.

Take `CCN(CC(=O)NC(C)(C)C)Cc1cccc2c1OCCO2`: the cytotoxicity at 10 µM is -18.7%.

Turning to `CC(C)N1C(=O)CN(CCOCCO)CC1(C)C`, the cytotoxicity at 10 µM came out at 1.94%.

Consider `CCC(C)CS(=O)(=O)NCCc1csc(N2CCCC2)n1` (centres undefined), for which the cytotoxicity at 10 µM turned out to be 1.28%.

For `CC(C)NC(=O)CN(C)C(=O)c1csc(Cc2ccccc2F)n1`, the cytotoxicity at 10 µM stood at 3.24%.

For the molecule `Cc1cc(C)n(C2CCCN(C(=O)c3ccnc(N(C)C)c3)C2)n1` (centres undefined), the cytotoxicity at 10 µM came to 1.9%.

In the case of `CCOc1ccc(Cl)c(C(=O)N2CCCC(N3CCCC3)C2)n1` (centres undefined), the cytotoxicity at 10 µM was 8.29%.

Consider `CN(C)c1ccc(C(=O)N2CCCC2c2cnn(C)c2)nn1` (centres undefined), for which the cytotoxicity at 10 µM is -10.3%.

For the molecule `CC(C)N1CCC(Nc2ccn(C)n2)C1=O` (centres undefined), the cytotoxicity at 10 µM is -0.794%.

Turning to `CC(C)c1nc(S(=O)(=O)N(C)c2cc(F)ccc2F)c[nH]1`, the cytotoxicity at 10 µM stood at 13.9%.

For the molecule `CC(C)(C)CC(=O)NCC(=O)Nc1ccn(CCCn2ccnc2)n1`, the cytotoxicity at 10 µM was 10.6%.

As to `CCCN(CCC)C(=O)CN(C)Cc1cnc(C)s1`, the cytotoxicity at 10 µM came to 20.9%.

Consider `CN(C(=O)CCc1nc(C2CC2)no1)c1cc(C#N)c2ccccc2n1`, for which the cytotoxicity at 10 µM worked out at 0.55%.

`COCCCn1ccc(NS(=O)(=O)c2cc(F)c(C)cc2F)n1`: the cytotoxicity at 10 µM turned out to be 19.1%.

On to `Cc1ccc(NC(=O)Cn2cc(I)cn2)cc1`, for which the cytotoxicity at 10 µM was 9.06%.

`CN(C)C(=O)CNC(=O)Nc1cccc(Cl)c1SC(F)F`: the cytotoxicity at 10 µM was 1.31%.

For the molecule `O=C([C@@H]1CCS(=O)(=O)[C@@H]2CN(c3ncccn3)C[C@@H]21)N1CCOCC1`, the cytotoxicity at 10 µM was -100%.

Consider `Cc1nc(C)c2c(n1)CCN(C(=O)C1(C#N)CC1)CC2`, for which the cytotoxicity at 10 µM is -102%.

In the case of `Cc1noc(C)c1CCCNC(=O)Nc1ccc2c(c1)COC2`, the cytotoxicity at 10 µM amounted to 3.27%.

For the molecule `CCCc1nnc(N2CCC(N3CCCCCC3)CC2)o1`, the cytotoxicity at 10 µM is -15.3%.

Turning to `COc1cc(N2CCN(Cc3ccsc3)C(CCO)C2)nc(N)n1` (centres undefined), the cytotoxicity at 10 µM is 2.45%.

`Cc1ccc(-c2ncc(C(=O)N3CCN4CCCCC4C3)c(O)n2)cc1` (centres undefined): the cytotoxicity at 10 µM is -7.82%.

On to `O=C(CCCn1ccnc1)N[C@H]1CN(C2CCCC2)C[C@@H]1C1CC1`, for which the cytotoxicity at 10 µM was 7.69%.

Consider `COCCn1cnnc1CN(C)c1nc(N)nc2c1CCCC2`, for which the cytotoxicity at 10 µM is -6.98%.

`CC(=O)N1CCCN(C(C(=O)O)c2cccc(C)c2C)CC1` (centres undefined): the cytotoxicity at 10 µM was -2.75%.

With `Cc1n[nH]cc1C(=O)NCc1cccnc1N1CCc2ccccc2C1`, the cytotoxicity at 10 µM was found to be 8.81%.

`CCN(CC)CCN(C)c1nc(-c2ccc(Cl)cc2)nc2c1CNC2`: the cytotoxicity at 10 µM amounted to 1.78%.

For `CCCc1cc(C(=O)NC2CCCCNC2=O)[nH]n1` (centres undefined), the cytotoxicity at 10 µM is 0.828%.

With `N#Cc1ccccc1C(=O)NCCC1CN(Cc2ccco2)CCO1` (centres undefined), the cytotoxicity at 10 µM is -7.25%.

Consider `CCOc1ccnc(NCCc2nc(C)cc(=O)[nH]2)n1`, for which the cytotoxicity at 10 µM was -6.73%.

For `Cc1cnc(NCC(C)(C)N2CCCCC2)nc1`, the cytotoxicity at 10 µM is -2.69%.

In the case of `Cc1ncccc1O[C@H]1CCN(C(=O)c2cccs2)CC[C@@H]1O`, the cytotoxicity at 10 µM came to 0.719%.

With `CCS(=O)(=O)NCCCNCc1c(C)nn(C)c1N(C)C`, the cytotoxicity at 10 µM is -9.66%.

Regarding `CNS(=O)(=O)Cc1ccc(CNC(=O)c2cccc(C)n2)cc1`, the cytotoxicity at 10 µM is -3.79%.

`CC(=O)N(C)c1nc(CN2CCCCC2Cn2cncn2)cs1` (centres undefined): the cytotoxicity at 10 µM was -5.79%.

As for `O=C(NCC1CCOC1)Nc1ccc(OCC(F)(F)F)nc1` (centres undefined), the cytotoxicity at 10 µM is -5.41%.

As for `CCc1nc2n(n1)CC(NCC(=O)Nc1ccc(Cl)cn1)CC2` (centres undefined), the cytotoxicity at 10 µM is -10.3%.

In the case of `CC(C)NC(=O)[C@H]1C[C@@H]2[C@@H](C1)OCCN2Cc1ccccn1`, the cytotoxicity at 10 µM turned out to be 6.62%.

For `O=C(c1ccnnc1)N1CCN(Cc2ccncc2)c2ncccc2C1`, the cytotoxicity at 10 µM was -0.201%.

As to `Cc1ccnc(OC[C@@]23CCO[C@@H]2CCN(c2ncccn2)C3)n1`, the cytotoxicity at 10 µM was 4.86%.

For the molecule `O=C(NCc1cnc2n1CCN(Cc1nccs1)C2)c1ccno1`, the cytotoxicity at 10 µM is -104%.

For `O=C1CCC2(CCCN(CCc3ccccc3)C2)N1Cc1cccnc1` (centres undefined), the cytotoxicity at 10 µM came to 4.05%.

Turning to `CCC(C)N1Cc2c(C(=O)N3CCCC3)nn(C)c2C1` (centres undefined), the cytotoxicity at 10 µM is -5.03%.

In the case of `O=C([C@H]1C[C@@H]2CCN(c3cccc(F)c3)C[C@H]2O1)N1CCCCO1`, the cytotoxicity at 10 µM worked out at 1.67%.

Turning to `O=C(c1ccco1)N1C[C@@H]2OCCN(CCN3CCCC3)[C@@H]2C1`, the cytotoxicity at 10 µM came to 1.54%.

For `CC(C)n1nc(Cn2cccc2)c2c1CN(C1CCOCC1)C2`, the cytotoxicity at 10 µM worked out at 7.55%.

`CN(C)[C@@H]1CCN(C(=O)NC2CCCC2)[C@H]1Cc1ccncc1`: the cytotoxicity at 10 µM came out at 5.83%.

These data come from ChEMBL document CHEMBL4513216, “Probing the Open Global Health Chemical Diversity Library for Multistage-Active Starting Points for Next-Generation Antimalarials” (ACS Infect Dis, 2020).
